Measurements published in ChEMBL document CHEMBL1268870 (J Med Chem, 2010).
Calls of active or inactive are those of the source. The rule behind the calls is not given here.

Columns and labels:
[1] = biological target: T1, GABA-A receptor; alpha-1/beta-2/gamma-2 (Homo sapiens) (UniProt P14867+P47870+P18507); test: Allosteric modulation of human GABAA alpha-1-beta-2-gamma-2 receptor expressed in Xenopus laevis assessed as enhancement of [3H]flunitrazepam binding up to 10 uM
[2] = biological target: T1, GABA-A receptor; alpha-1/beta-2/gamma-2 (Homo sapiens); test: Allosteric modulation of human GABAA alpha-1-beta-2-gamma-2 receptor expressed in Xenopus laevis assessed as enhancement of [3H]mucimol binding up to 10 uM
Torpedo = test: Binding affinity to Torpedo nAChR assessed as photoincorporation in to membrane; type: cell membranes; conditions: tested as the 3H-labelled form
Outline: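 Torpedo californica nAChR-rich membranes at 2 mg/mL in Torpedo saline pH 7.0 with 1 mM oxidized glutathione. Incubated 40 min at room temperature with 0.3 μM tritiated probe, ± carbamylcholine, proadifen, tetracaine or PCP, then irradiated at 365 nm for 30 min on ice. Subunits separated by SDS-PAGE. Incorporation measured by fluorography and by scintillation counting of excised bands (two parallel labelings).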

[3] = Inhibition of Torpedo nAChR expressed in Xenopus oocyte assessed as inhibition of ACh-induced channel current
[4] = biological target: T2, 5-hydroxytryptamine receptor 3A (Homo sapiens) (UniProt P46098); test: Displacement of [3H]GR65630 from 5HT3A receptor expressed in Xenopus oocyte
T2 sequence (whole entry): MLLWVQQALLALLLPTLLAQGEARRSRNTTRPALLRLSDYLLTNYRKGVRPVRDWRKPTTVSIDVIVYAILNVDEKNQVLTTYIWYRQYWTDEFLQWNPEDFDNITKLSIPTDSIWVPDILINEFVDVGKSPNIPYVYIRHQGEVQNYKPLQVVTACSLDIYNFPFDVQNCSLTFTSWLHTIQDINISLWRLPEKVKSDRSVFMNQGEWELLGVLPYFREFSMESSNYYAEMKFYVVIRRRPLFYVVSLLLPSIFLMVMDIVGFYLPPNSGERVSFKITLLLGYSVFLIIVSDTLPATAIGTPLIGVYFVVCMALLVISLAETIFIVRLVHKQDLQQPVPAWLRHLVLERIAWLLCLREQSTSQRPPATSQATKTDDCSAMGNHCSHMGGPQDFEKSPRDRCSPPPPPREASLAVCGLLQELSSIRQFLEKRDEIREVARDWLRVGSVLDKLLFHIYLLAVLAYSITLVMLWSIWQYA

[5] = biological target: T2, 5-hydroxytryptamine receptor 3A (Homo sapiens); test: Inhibition of 5HT3A receptor expressed in Xenopus oocyte at 20 uM
Homo sapiens = organism: Homo sapiens; test: Agonist activity at human GABA-A alpha-1-beta-2-gamma-2 receptor expressed in Xenopus laevis assessed as increase in channel current at saturated concentration by electrophysiology relative to control; type: functional
[6] = biological target: T1, GABA-A receptor; alpha-1/beta-2/gamma-2 (Homo sapiens); test: Agonist activity at human GABA-A alpha-1-beta-2-gamma-2 receptor expressed in Xenopus laevis assessed as increase in channel current at 10 uM by electrophysiology relative to control; type: functional
[7] = biological target: T2, 5-hydroxytryptamine receptor 3A (Homo sapiens); test: Inhibition of 5HT3A receptor expressed in Xenopus oocyte at 9 uM
Outline: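 Oocytes injected with ~50 ng human 5-HT3A cRNA. Two-electrode voltage clamp at −50 mV, room temperature, ND96. Compound was pre-applied for 30 s, then co-applied with 100 μM 5-HT for 30 s. Peak current was expressed as a percentage of the mean of the flanking 100 μM 5-HT control currents. Fixed compound concentration of 9 μM.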

Xenopus laevis = test: Anesthetic potency in Xenopus laevis; type: functional, organism-based
[8] = biological target: T1, GABA-A receptor; alpha-1/beta-2/gamma-2 (Homo sapiens); test: Agonist activity at human GABA-A alpha-1-beta-2-gamma-2 receptor expressed in Xenopus laevis assessed as increase in channel current at 5 uM by electrophysiology relative to control; type: functional
[9] = biological target: T1, GABA-A receptor; alpha-1/beta-2/gamma-2 (Homo sapiens); test: Agonist activity at human GABAA alpha-1-beta-2-gamma-2 mutant receptor expressed in Xenopus laevis assessed as increase in channel current at 10 uM by electrophysiology relative to control; type: functional
Outline: (§1)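 Oocytes expressing human α1β2(M286W)γ2L GABA-A receptor. Two-electrode voltage clamp at −50 mV, room temperature, ND96 pH 7.5. […] Applications lasted 15–20 s with ~3 min washes.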

[10] = biological target: T1, GABA-A receptor; alpha-1/beta-2/gamma-2 (Homo sapiens); test: Agonist activity at human GABAA alpha-1-beta-2-gamma-2 mutant receptor expressed in Xenopus laevis assessed as increase in channel current at 5 uM by electrophysiology relative to control; type: functional; outline: as §1

Compound | Activity [1] | Activity [2] | Activity (Torpedo) | IC50 [3] [µM] | Activity [4] | inhibition [5] [%] | Activity (Homo sapiens) [%] | Imax [6] [%] | inhibition [7] [%] | EC50 (Xenopus laevis) [µM] | fold change (FC) [8] | fold change (FC) [6] | fold change (FC) [9] | fold change (FC) [10]
CCOC(=O)c1cncn1C(C)c1ccc(C2(C(F)(F)F)N=N2)cc1 (stereo unspecified) | inactive | inactive | Active | 4.1 | inactive | 1.7 | 1.3 | – | – | – | – | – | – | –
CCOC(=O)c1cncn1[C@H](C)c1ccc(C2(C(F)(F)F)N=N2)cc1 | – | – | – | 11.3 | – | – | – | 0.73 | 34 | 17.1 | – | – | – | –
CCOC(=O)c1cncn1[C@H](C)c1ccccc1 | Active | – | – | – | inactive | – | – | – | – | – | – | – | – | –
CCOC(=O)c1cncn1[C@@H](C)c1ccc(C2(C(F)(F)F)N=N2)cc1 | – | – | – | 4.7 | – | – | – | 0.9 | 29 | 4.9 | 2.2 | 3 | 2.2 | 1.8
